High-throughput results as filed in PubChem BioAssay.
HNF4A DNA FP = change in binding of human HNF4 alpha to DNA; HNF4a-FITC DNA binding, fluorescence polarization, 1 h; activity change, % at 10 µM; actives 0.3% (n = 360,000); AID 1224865; in the data active = activity change above about 30%, passing the limit was not always enough
CSN deneddyl inh = blocks human CSN-mediated cullin deneddylation; Purified CSN, SCF-Nedd8-OG deneddylation, fluorescence polarization; inhibition, % at 12.5 µM; actives 0.38% (n = 360,000);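 active = pattern-corrected inhibition above about 35%, with an unprinted fluorescence ratio check between 0.5 and 1.5, limit read from the data, passing the limit was not always enough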;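 note: 0% = enzyme with substrate and 100% = substrate without enzyme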
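Assay system: Purified human Csn5 enzyme expressed in HEK293T cells | Amount: Enzyme 0.24 nM | Measured by: Fluorescence polarization readout | Medium: Tris/NaCl/DTT buffer, pH 7.5 | Compound dosing: One concentration, 12.5 µM, 0.25% DMSO | Times: 90 min incubation of compound, enzyme and substrate at room temperature | Control set: no-enzyme wells high, enzyme-with-substrate wells low | Read-out: % inhibition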
LANA-H2A inh = blocks KSHV LANA binding to histone H2A/H2B | Q9QR71 | cell-free LANA-H2A/H2B peptide, fluorescence polarization | inhibition, % (concentration not given with the values) | actives 0.6% (n = 320,000) | AID 2629; in the data active = inhibition mostly above about 10%, no sharp cut-off; inactive = mostly below about 6.7%
EBNA-1 inh = blocks EBNA-1 binding to DNA. AID 1950. inhibition, % at 14.8 µM. EBNA-1 DNA binding, fluorescence polarization. actives 0.34% (n = 300,000); in the data active = inhibition above about 28%
Bfl-1 A1 inh = inhibitors of the anti-apoptotic protein A1, read as caspase activation | caspase activation, % (no concentration beside the values) | actives 0.066% (n = 330,000) | AID 2462 | MEF A1-2A-BIM cells, Caspase-Glo 3/7 luminescence, 3 h; percent of clofoctol response, vehicle zero;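 active = over half of replicate activation scores above 10%, or exactly half above 10 with the replicate mean above 10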
ZTA DNA inh = counter-screen for EBNA-1 inhibitors: inhibitors of Epstein-Barr virus ZTA; ZTA-DNA binding, fluorescence polarization; inhibition, % at 11 µM; actives 0.15% (n = 320,000); AID 2234; in the data active = inhibition above about 33%
Target sequence (P03206 whole entry, looked up): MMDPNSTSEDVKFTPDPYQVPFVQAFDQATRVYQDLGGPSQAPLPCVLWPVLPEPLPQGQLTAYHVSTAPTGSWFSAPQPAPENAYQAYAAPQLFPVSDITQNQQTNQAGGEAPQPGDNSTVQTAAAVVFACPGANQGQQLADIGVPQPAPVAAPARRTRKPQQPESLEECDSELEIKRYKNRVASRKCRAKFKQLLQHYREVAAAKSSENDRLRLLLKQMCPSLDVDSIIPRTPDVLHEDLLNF
* marks the source's active call; other numbers are inactive results; . = no result given; + = active, no number. Compounds with a hit are over-represented: about 1.5% of the library has one in this group of screens.

SMILES	HNF4A DNA FP	CSN deneddyl inh	LANA-H2A inh	EBNA-1 inh	Bfl-1 A1 inh	ZTA DNA inh
COc1ccc(OC)c(C(=O)NC(CC(N)=O)c2ccc(N3CCN(c4ccccn4)CC3)c([N+](=O)[O-])c2)c1 (stereo not drawn)	2	-2	-2	-11	0	4
COc1ccc(/C=C2\SC(=S)N(CC(=O)N(C)C3CCS(=O)(=O)C3)C2=O)cc1 (stereo not drawn)	2	0	14*	-9	0	-14
Clc1ccc(C2=Nc3cc(Cl)ccc3OC2)cc1	68*	-9	-4	-5	0	2
COc1ccc(C(=O)Nc2ccc(C(=O)c3ccccc3)cc2)cc1	1	-1	-2	11	0	10
Cc1nn(CC(=O)NC2(C)CCS(=O)(=O)C2)c(C)c1S(=O)(=O)N(C)C (stereo not drawn)	-1	5	0	.	1	.
NC(=O)CN1C(=O)NC2(CCCc3sccc32)C1=O (stereo not drawn)	-3	-5	-5	-4	1	-7
COc1ccc(-c2cc(C(F)(F)F)n3nc(C(=O)N(C)Cc4ccccc4)cc3n2)cc1OC	-1	3	18*	-19	0	-2
CN(C)S(=O)(=O)N1CCN(CC(=O)Nc2ccc(F)cc2)CC1	0	0	-1	8	0	-20
Cc1ccccc1C(=O)NNC(=O)Nc1ccccc1	.	.	0	9	1	9
C(=N\NC1=Nc2cccc3cccc1c23)/c1ccccn1	54*	14	.	.	.	.
COc1cc(CC(=O)OCC(=O)N2CCCCC2)cc(OC)c1OC	2	0	-1	-14	0	-12
Cc1c(N=Cc2ccc(Cl)o2)c(=O)n(-c2ccccc2)n1C	-2	-4	23*	6	1	-4
CN1c2ccccc2C(C)(C)C12C=Nc1c(cc(N3CCOCC3)c3ccccc13)O2 (stereo not drawn)	-4	16	.	.	.	.
O=C1c2cccnc2C(=O)N1Cc1ccc(S(=O)(=O)N2CCN(c3ccccc3)CC2)cc1	4	0	2	5	1	17
CC(C)[C@H](NS(=O)(=O)c1cccc(C(F)(F)F)c1)C(=O)OCC(=O)NC(=O)NCc1ccco1	-3	2	-2	.	0	.
CCOC(=O)C1=CCN(S(=O)(=O)c2ccccc2)C1c1ccccc1 (stereo not drawn)	-1	121*	.	.	.	.
Cc1nc(C(=O)Nc2ccc(F)cc2)nn1-c1ccc([N+](=O)[O-])cc1	1	2	12*	-15	0	-24
CCN1C(=O)N[C@@H](CCc2ccccc2)[C@@H](C(=O)OC)[C@H]1C	5	-6	0	6	0	3
O=C(CCN1C(=O)c2ccccc2C1=O)C1=NN[C@@H]2C(=O)N(c3ccc4c(c3)OCO4)C(=O)[C@H]12	2	5	1	5	1	-6
COC(=O)c1c(NC(=O)C(=O)N2CCOCC2)sc2c1CCC2	-7	0	13*	1	0	-3
Cc1cc(-c2ccccc2)nc(Cl)c1C#N	0	-3	-3	15	1	-3
CCCNC(=O)N1CCN(c2nc(C(C)C)c3c(c2C#N)CC(C)(C)OC3)CC1	-1	0	-1	15	1	-4
Cc1ccccc1OCC(=O)OCC(=O)Nc1cc(S(=O)(=O)N2CCCCC2)ccc1Cl	0	-1	-4	-9	1	6
CCN(CC)c1ccc2cc(C(=O)c3cccs3)c(=O)oc2c1	84*	4	.	.	.	.
O=C(Cc1nc2ccccc2[nH]c1=O)c1ccccc1	38*	-3	.	.	.	.
Cc1ccc(C)n1Cc1ccc(C(=O)O)cc1	-67	24	2	29*	0	85*
Cc1ccc(S(=O)(=O)N2C[C@H]3[C@H]4C(=O)N(C5CCCCC5)C(=O)[C@H]4CC(=O)[C@H]3[C@@H]2c2ccccc2Cl)cc1	0	36*	.	.	.	.
